From ChEMBL document CHEMBL1641387, “Antiproliferative effects of saponins from the roots of Platycodon grandiflorum on cultured human tumor cells” (J Nat Prod, 2010) come the findings set out here.

Activity calls are given as the source filed them. The calls are words filed in the database; no cut-off is given here.

What all share (format): functional, cell-based
Assay [1] is described as follows: (§1) Antiproliferative activity against human MESSA/DX5 cells after 48 hrs by sulforhodamine B assay. The note with it: MES-SA/Dx5, 48 h. An outline of the steps:
(§2)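 Cells kept in RPMI1640 with 5% FBS at 37 °C, 5% CO2. HCT15/CL02 is a line derived from HCT15 by stepwise doxorubicin exposure. Cells seeded and left 24 h to attach, then exposed continuously for 48 h to serially diluted saponins. Fixed with cold 10% TCA, 1 h at 4 °C, stained with 0.4% SRB, dye solubilized in 10 mM Tris (pH 10.5), absorbance at 520 nm. Each run in triplicate; IC50 by nonlinear regression, mean ± SD of three independent experiments.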

Assay [2] can be described thus: (§3) Antiproliferative activity against human HCT15/CL02 cells after 48 hrs by sulforhodamine B assay. The note with it: HCT-15, 48 h. An outline of the steps: as §2
Assay [3] is described as follows: (§4) Antiproliferative activity against human MESSA cells after 48 hrs by sulforhodamine B assay. To be noted: MES-SA. An outline of the steps: as §2
The test system of assay [4] is HCT-15. Kind of assay: Antiproliferative activity against human HCT15 cells after 48 hrs by sulforhodamine B assay. To be noted: for IC50: HCT-15, 48 h. An outline of the steps:
as §2

The subject of the next assay is MES-SA/Dx5. The description is as §1. In short, it runs like this: as §2
For assay [5], the system named is HCT-15. The assay is described as §3. In short, it runs like this:
as §2

The test system of a further assay is MES-SA. The description is as §4. In short, it runs like this: as §2

With `COc1cc([C@@H]2c3cc4c(cc3[C@@H](O[C@@H]3O[C@@H]5CO[C@@H](C)O[C@H]5[C@H](O)[C@H]3O)[C@H]3COC(=O)[C@H]23)OCO4)cc(OC)c1O` [ETOPOSIDE], the IC50 is more than 10 µM in assay [1], more than 10 µM in assay [2], 0.3 µM in assay [3] and 1.6 µM in the assay with HCT-15 [4].
In the case of `CC(=O)O[C@H]1[C@H](O[C@H]2[C@H](OC(=O)[C@]34CCC(C)(C)C[C@H]3C3=CC[C@@H]5[C@@]6(C)C[C@H](O)[C@H](O[C@@H]7O[C@H](CO)[C@@H](O)[C@H](O)[C@H]7O)C(CO)(CO)[C@@H]6CC[C@@]5(C)[C@]3(C)C[C@H]4O)OC[C@H](O)[C@@H]2O)O[C@@H](C)[C@H](O[C@@H]2OC[C@@H](O)[C@H](O[C@@H]3OC[C@](O)(CO)[C@H]3O)[C@H]2O)[C@H]1O` [3'O-ACETYLPLATYCODIN D], the IC50 in assay [1] was 2.2 µM; in assay [2], 4.1 µM; in assay [3] it was 2.3 µM; in the assay on HCT-15 [4], 3.4 µM.
The like results for `CC(=O)O[C@H]1[C@@H](O)[C@H](O[C@H]2[C@H](OC(=O)[C@]34CCC(C)(C)C[C@H]3C3=CC[C@@H]5[C@@]6(C)C[C@H](O)[C@H](O[C@@H]7O[C@H](CO)[C@@H](O)[C@H](O)[C@H]7O)[C@@](C)(CO)[C@@H]6CC[C@@]5(C)[C@]3(C)C[C@H]4O)OC[C@H](O)[C@@H]2O)O[C@@H](C)[C@@H]1O[C@@H]1OC[C@@H](O)[C@H](O[C@@H]2OC[C@](O)(CO)[C@H]2O)[C@H]1O` were, in that order, 4.2 µM, more than 10 µM, 3.6 µM and 6.7 µM.
Turning to `C[C@@H]1O[C@@H](O[C@H]2[C@H](OC(=O)[C@]34CCC(C)(C)C[C@H]3C3=CC[C@@H]5[C@@]6(C)C[C@H](O)[C@H](O[C@@H]7O[C@H](CO)[C@@H](O)[C@H](O[C@@H]8O[C@H](CO)[C@@H](O)[C@H](O)[C@H]8O)[C@H]7O)C(CO)(CO)[C@@H]6CC[C@@]5(C)[C@]3(C)C[C@H]4O)OC[C@H](O)[C@@H]2O)[C@H](O)[C@H](O)[C@H]1O[C@@H]1OC[C@@H](O)[C@H](O)[C@H]1O`, the result with MES-SA/Dx5, in the assay on HCT-15 [5], with MES-SA and in the assay on HCT-15 [4] was Active.
As to `C[C@@H]1O[C@@H](O[C@H]2[C@H](OC(=O)[C@]34CCC(C)(C)C[C@H]3C3=CC[C@@H]5[C@@]6(C)C[C@H](O)[C@H](O[C@@H]7O[C@H](CO)[C@@H](O)[C@H](O[C@@H]8O[C@H](CO)[C@@H](O)[C@H](O)[C@H]8O)[C@H]7O)[C@@](C)(CO)[C@@H]6CC[C@@]5(C)[C@]3(C)C[C@H]4O)OC[C@H](O)[C@@H]2O)[C@H](O)[C@H](O)[C@H]1O[C@@H]1OC[C@@H](O)[C@H](O[C@@H]2OC[C@](O)(CO)[C@H]2O)[C@H]1O` [POLYGALACIN D2], the IC50 in assay [1] worked out at 3.4 µM; in assay [2] it was 5.8 µM; in assay [3] it was 2.6 µM; in the assay on HCT-15 [4] it was 3.8 µM.
As to `C[C@@H]1O[C@@H](O[C@H]2[C@H](OC(=O)[C@]34CCC(C)(C)C[C@H]3C3=CC[C@@H]5[C@@]6(C)C[C@H](O)[C@H](O[C@@H]7O[C@H](CO)[C@@H](O)[C@H](O[C@@H]8O[C@H](CO)[C@@H](O)[C@H](O)[C@H]8O)[C@H]7O)C(CO)(CO)[C@@H]6CC[C@@]5(C)[C@]3(C)C[C@H]4O)OC[C@H](O)[C@@H]2O)[C@H](O)[C@H](O)[C@H]1O[C@@H]1OC[C@@H](O)[C@H](O[C@@H]2OC[C@](O)(CO)[C@H]2O)[C@H]1O` [PLATYCODIN D2], the IC50 was found to be 5.2 µM in assay [1], 5.7 µM in assay [2], 3.5 µM in assay [3] and 9.6 µM with HCT-15 [4].
As for `C[C@@H]1O[C@@H](O[C@H]2[C@H](OC(=O)[C@]34CCC(C)(C)C[C@H]3C3=CC[C@@H]5[C@@]6(C)C[C@H](O)[C@H](O[C@@H]7O[C@H](CO)[C@@H](O)[C@H](O)[C@H]7O)C(CO)(CO)[C@@H]6CC[C@@]5(C)[C@]3(C)C[C@H]4O)OC[C@H](O)[C@@H]2O)[C@H](O)[C@H](O)[C@H]1O[C@@H]1OC[C@@H](O)[C@H](O[C@@H]2OC[C@](O)(CO)[C@H]2O)[C@H]1O` [PLATYCODIN D], the half-inhibitory concentration (IC50) in assay [1] is more than 10 µM; in assay [2] it was 7.9 µM; in assay [3], 3.9 µM; in the assay with HCT-15 [4], 5.7 µM.
As to `C[C@@H]1O[C@@H](O[C@H]2[C@H](OC(=O)[C@]34CCC(C)(C)C[C@H]3C3=CC[C@@H]5[C@@]6(C)C[C@H](O)[C@H](O[C@@H]7O[C@H](CO)[C@@H](O)[C@H](O)[C@H]7O)[C@@](C)(CO)[C@@H]6CC[C@@]5(C)[C@]3(C)C[C@H]4O)OC[C@H](O)[C@@H]2O)[C@H](O)[C@H](O)[C@H]1O[C@@H]1OC[C@@H](O)[C@H](O[C@@H]2OC[C@](O)(CO)[C@H]2O)[C@H]1O` [POLYGALACIN D], the IC50 in assay [1] was 7.7 µM; in assay [2] it was more than 10 µM; in assay [3] it was 5 µM; in the assay on HCT-15 [4] it was 8.5 µM.
`CC(=O)O[C@H]1[C@H](O[C@H]2[C@H](OC(=O)[C@]34CCC(C)(C)C[C@H]3C3=CC[C@@H]5[C@@]6(C)C[C@H](O)[C@H](O[C@@H]7O[C@H](CO)[C@@H](O)[C@H](O)[C@H]7O)[C@@](C)(CO)[C@@H]6CC[C@@]5(C)[C@]3(C)C[C@H]4O)OC[C@H](O)[C@@H]2O)O[C@@H](C)[C@H](O[C@@H]2OC[C@@H](O)[C@H](O[C@@H]3OC[C@](O)(CO)[C@H]3O)[C@H]2O)[C@H]1O`: the IC50 is 6.2 µM in assay [1], more than 10 µM in assay [2], 6.3 µM in assay [3] and more than 10 µM in the assay with HCT-15 [4].
Take `CC(=O)O[C@H]1[C@H](O[C@H]2[C@H](OC(=O)[C@]34CCC(C)(C)C[C@H]3C3=CC[C@@H]5[C@@]6(C)C[C@H](O)[C@H](O[C@@H]7O[C@H](CO)[C@@H](O)[C@H](O[C@@H]8O[C@H](CO)[C@@H](O)[C@H](O)[C@H]8O)[C@H]7O)[C@@](C)(CO)[C@@H]6CC[C@@]5(C)[C@]3(C)C[C@H]4O)OC[C@H](O)[C@@H]2O)O[C@@H](C)[C@H](O[C@@H]2OC[C@@H](O)[C@H](O[C@@H]3OC[C@](O)(CO)[C@H]3O)[C@H]2O)[C@H]1O`: the IC50 was 3.4 µM in assay [1], 5.8 µM in assay [2], 3.3 µM in assay [3] and 3.6 µM in the assay with HCT-15 [4].
In the case of `CC(=O)O[C@H]1[C@@H](O)[C@H](O[C@H]2[C@H](OC(=O)[C@]34CCC(C)(C)C[C@H]3C3=CC[C@@H]5[C@@]6(C)C[C@H](O)[C@H](O[C@@H]7O[C@H](CO)[C@@H](O)[C@H](O[C@@H]8O[C@H](CO)[C@@H](O)[C@H](O)[C@H]8O)[C@H]7O)[C@@](C)(CO)[C@@H]6CC[C@@]5(C)[C@]3(C)C[C@H]4O)OC[C@H](O)[C@@H]2O)O[C@@H](C)[C@@H]1O[C@@H]1OC[C@@H](O)[C@H](O[C@@H]2OC[C@](O)(CO)[C@H]2O)[C@H]1O` [2'OACETYLPOLYGALACIN D2], the concentration for half-maximal inhibition (IC50) in assay [1] turned out to be 3.4 µM; in assay [2], 5.9 µM; in assay [3], 3.4 µM; in the assay with HCT-15 [4], 3.6 µM.
With `CC(=O)O[C@H]1[C@@H](O)[C@H](O[C@H]2[C@H](OC(=O)[C@]34CCC(C)(C)C[C@H]3C3=CC[C@@H]5[C@@]6(C)C[C@H](O)[C@H](O[C@@H]7O[C@H](CO)[C@@H](O)[C@H](O)[C@H]7O)C(CO)(CO)[C@@H]6CC[C@@]5(C)[C@]3(C)C[C@H]4O)OC[C@H](O)[C@@H]2O)O[C@@H](C)[C@@H]1O[C@@H]1OC[C@@H](O)[C@H](O[C@@H]2OC[C@](O)(CO)[C@H]2O)[C@H]1O`, the half-inhibitory concentration (IC50) in assay [1] was 2.2 µM; in assay [2], 4.2 µM; in assay [3], 2.3 µM; in the assay on HCT-15 [4], 3.4 µM.
